Activity calls are given as the source filed them.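 The calls were made as follows, unless noted: active = viability at or below 10% of carrier control in both of two separate runs; inconclusive = viability at or below 10% in only one of the two runs; inactive = the rest.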

Assay [1] in a line: reducers of endogenous Her2 protein level, primary screen, SKBR3 breast tumor cells, AlphaScreen, ATP viability (AID 461;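 active = Her2 level under about 52% in both replicate screens, with viability over 70% of control, limit read from the data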;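 as to Her2 level: lower value means less Her2 protein in the cells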;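 as to viability: percent of carrier control wells set as 100% viability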). The conditions noted are these: 18-24 h, measured here: SKBR3 viability, ATP luminescence, at 10 µM.
Assay [2] has as its target Receptor tyrosine-protein kinase erbB-2 (Homo sapiens) (UniProt P04626). Described as above. Conditions: 18-24 h, at 10 µM, stronger effect = lower value.
Assay [3] is described as follows: SK-BR-3 cell growth inhibitors, pilot screen, 24 h, human (AID 572).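 Also: compound exposure lasted between 18 and 24 h rather than exactly 24 h; 100% = carrier-treated control wells.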 Conditions: SK-BR-3 viability, CellTiter-Glo luminescence, at 10 µM, stronger effect = lower value.
Assay [4] can be described thus: HUVEC growth inhibition – cell-based, human, primary screen (AID 575;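 active = viability at or below 30% in both replicate assays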;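 also: 100% = median of untreated cell wells with 0.1% DMSO on each plate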). The conditions noted are these: HUVEC proliferation, CellTiter-Glo luminescence, 72 h; at 10 µM; stronger effect = lower value. The essentials:
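Assay system: primary human umbilical vein endothelial cells / Buffer or medium: endothelial basal medium with 2% FBS plus growth supplements / Compound dosing: one dose, 10 µM final, 0.1% DMSO / Timing: 72 h treatment at 37 °C / Signal: CTG luminescence / Benchmarks: 32 DMSO-only cell-control wells (high), 32 MePR drug-control wells (low) per plate / Plate: collagen-coated 384-well format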

Assay [5] is described as follows: growth inhibitors of H69AR lung tumor, primary screen, human, duplicate replicates (AID 580;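 active = viability at or under a set limit in both replicates, limit being median viability minus 3 SD, cut at about 48% in these data, passing the limit was not always enough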;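 also: 100% = mean luminescence of untreated wells and 0% = no signal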). Conditions: H69AR lung tumor cells viability, ATP luminescence, 72 h; at 10 µM; stronger effect = lower value.
Assay [6] can be described thus: reversal of MRP1-mediated doxorubicin resistance, pilot screen, H69AR cells, doxorubicin co-treatment (AID 601;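 active = viability loss from added drug above about 55%, and viability with drug at most 40%, in both replicates, limit read from the data, passing the limit was not always enough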). The conditions noted are these: CellTiter-Glo, 72 h, at 10 µM; for differential viability (reversal): stronger effect = higher value.
Assay [7] in a line: 384-well plate pilot, post-Golgi transport modulator project, inhibition of yeast transport mutant growth (AID 636; in the data active = inhibition above about 31%). Conditions: absorbance 615 nm, about 18 h, stronger effect = higher value.
Assay [8] can be described thus: growth suppression of yeast trafficking mutant, preliminary HTS, modulators of trafficking downstream of Golgi apparatus project, 1536-format plate, OD 615 nm (AID 637; in the data active = inhibition above about 30%). Conditions: yeast transport mutant growth, absorbance 615 nm, 18 h; stronger effect = higher value.
The mark [9] stands for this setting: H69AR cells + 2 uM doxorubicin, measured here: viability with 2 uM doxorubicin, stronger effect = lower value.
[10] abbreviates: H69AR cells, compound alone cytotoxicity.

Receptor tyrosine-protein kinase erbB-2 (Homo sapiens), sequence (P04626 whole entry, looked up): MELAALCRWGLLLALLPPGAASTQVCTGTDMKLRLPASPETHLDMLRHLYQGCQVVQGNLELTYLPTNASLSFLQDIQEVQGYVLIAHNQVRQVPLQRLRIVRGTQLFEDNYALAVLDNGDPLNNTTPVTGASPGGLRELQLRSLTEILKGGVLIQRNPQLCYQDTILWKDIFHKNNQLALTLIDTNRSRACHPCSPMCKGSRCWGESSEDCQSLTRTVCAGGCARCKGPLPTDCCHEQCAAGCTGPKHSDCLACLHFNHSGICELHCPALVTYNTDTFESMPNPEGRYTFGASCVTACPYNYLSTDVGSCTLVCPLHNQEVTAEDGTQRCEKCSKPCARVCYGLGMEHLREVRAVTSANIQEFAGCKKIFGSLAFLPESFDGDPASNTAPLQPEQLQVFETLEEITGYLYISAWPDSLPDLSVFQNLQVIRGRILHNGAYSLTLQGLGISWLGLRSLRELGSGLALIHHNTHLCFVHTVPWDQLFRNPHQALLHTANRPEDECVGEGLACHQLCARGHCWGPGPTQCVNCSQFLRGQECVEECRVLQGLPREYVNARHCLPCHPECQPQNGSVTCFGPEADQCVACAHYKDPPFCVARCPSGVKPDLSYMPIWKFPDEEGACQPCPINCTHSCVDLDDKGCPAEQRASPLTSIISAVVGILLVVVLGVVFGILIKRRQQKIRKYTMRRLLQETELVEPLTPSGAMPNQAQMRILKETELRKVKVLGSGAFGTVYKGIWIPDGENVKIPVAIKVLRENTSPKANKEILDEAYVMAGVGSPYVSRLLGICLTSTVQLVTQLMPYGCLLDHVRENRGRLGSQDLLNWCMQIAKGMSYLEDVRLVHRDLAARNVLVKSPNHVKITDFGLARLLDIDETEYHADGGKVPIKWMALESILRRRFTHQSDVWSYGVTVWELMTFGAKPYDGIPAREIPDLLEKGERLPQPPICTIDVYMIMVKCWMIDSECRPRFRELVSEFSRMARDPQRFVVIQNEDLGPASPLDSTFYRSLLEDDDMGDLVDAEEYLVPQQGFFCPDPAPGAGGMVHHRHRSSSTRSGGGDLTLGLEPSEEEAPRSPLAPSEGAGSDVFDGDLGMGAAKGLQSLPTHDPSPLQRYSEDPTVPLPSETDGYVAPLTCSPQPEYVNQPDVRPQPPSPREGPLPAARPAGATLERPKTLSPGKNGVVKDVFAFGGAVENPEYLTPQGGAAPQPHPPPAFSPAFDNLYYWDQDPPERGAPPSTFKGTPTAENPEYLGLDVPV

`CCOc1ccc2cc(C#N)c(SCC(=O)N3CCCC3)nc2c1`: the viability in assay [1] was 71.5%; in assay [3], 71.5% (inactive); in assay [4] it was 85.3% (inactive); in assay [5], 87.3% (inactive); in assay [6] (setting [9]), 75.8%; in assay [6] (setting [10]), 87.3%. For the same compound, the Her2 level in assay [2] was 112% (inactive). Further, in assay [6] (H69AR cells + 2 uM doxorubicin), the differential viability (reversal) was 11.5% (inactive). Besides, the inhibition in assay [7] was 6.45% (inactive); in assay [8] it was -3.64% (inactive).

`CCOC(=O)c1nnn(CC(=O)Nc2cccc(OC)c2)c1C(=O)OCC`: the viability in assay [1] was 92.5%; in assay [3], 92.5% (inactive); in assay [4], 100% (inactive); in assay [5] it was 83.7% (inactive); in assay [6] (setting [9]), 86.3%; in assay [6] (setting [10]), 83.7%. For the same compound, the Her2 level in assay [2] is 86.5% (inactive). Also, the differential viability (reversal) in assay [6] (H69AR cells + 2 uM doxorubicin) is -2.59% (inactive). Also, the results for the inhibition in assay [7] and in assay [8] were -4.53% (inactive) and 0.98% (inactive), respectively.

Consider `O=C(CSc1ccc(Cl)cc1)OCc1nnc(-c2ccccc2)o1`, for which the viability in assay [1] is 98%; in assay [3] it was 98% (inactive); in assay [4], 106% (inactive); in assay [5], 109% (inactive); in assay [6] (setting [9]), 79.5%; in assay [6] (setting [10]), 109%. In addition, the Her2 level in assay [2] was 99% (inactive). Also, the differential viability (reversal) in assay [6] (H69AR cells + 2 uM doxorubicin) is 29.6% (inactive). Moreover, the inhibition in assay [7] was 0.53% (inactive); in assay [8], -0.91% (inactive).

Take `CCN(CC)S(=O)(=O)c1ccc(F)cc1`: the viability was 116% in assay [1]; 116% (inactive) in assay [3]; 98.7% (inactive) in assay [4]; 93% (inactive) in assay [5]; 87.1% in assay [6] (setting [9]); 93% in assay [6] (setting [10]). Also, the Her2 level in assay [2] was 106% (inactive). Besides, the differential viability (reversal) in assay [6] (H69AR cells + 2 uM doxorubicin) was 5.97% (inactive). Also, the inhibition in assay [7] was -8.77% (inactive); in assay [8], 4.13% (inactive).

For `Cc1nnc(SCC(=O)NCCN2C(=O)CSC2=O)s1`, the viability in assay [1] was 96.5%; in assay [3], 96.5% (inactive); in assay [4], 114% (inactive); in assay [5], 98.3% (inactive); in assay [6] (setting [9]) it was 100%; in assay [6] (setting [10]), 98.3%. In addition, the Her2 level in assay [2] was 102% (inactive). In assay [6] (H69AR cells + 2 uM doxorubicin), the differential viability (reversal) is -1.88% (inactive). Further, the values for the inhibition in assay [7] and in assay [8] were -3.24% (inactive) and 0.63% (inactive), respectively.

As for `Cc1ccc(-c2nnc3ccc(SCC(=O)NCc4ccco4)nn23)cc1`, the viability is 100% in assay [1]; 100% (inactive) in assay [3]; 89% (inactive) in assay [4]; 93.2% (inactive) in assay [5]; 83.9% in assay [6] (setting [9]); 93.2% in assay [6] (setting [10]). Moreover, the Her2 level in assay [2] is 87.5% (inactive). Further, the differential viability (reversal) in assay [6] (H69AR cells + 2 uM doxorubicin) was 9.33% (inactive). Further, the figures for the inhibition in assay [7] and in assay [8] were -5.41% (inactive) and -8.33% (inactive), respectively.

For `COc1ccc2[nH]c(=O)c(CNC3CCCCC3)cc2c1`, the viability was 101% in assay [1]; 101% (inactive) in assay [3]; 115% (inactive) in assay [4]; 89.5% (inactive) in assay [5]; 84.5% in assay [6] (setting [9]); 89.5% in assay [6] (setting [10]). Further, in assay [2], the Her2 level is 93% (inactive). Further, in assay [6] (H69AR cells + 2 uM doxorubicin), the differential viability (reversal) is 5% (inactive). In addition, the inhibition is -4.16% (inactive) in assay [7] and 0.5% (inactive) in assay [8].

For `Cn1nnnc1SCC(=O)N1CCN(c2cccc(Cl)c2)CC1`, the viability in assay [1] is 108%; in assay [3] it was 108% (inactive); in assay [4], 97.2% (inactive); in assay [5] it was 85.6% (inactive); in assay [6] (setting [9]), 77.5%; in assay [6] (setting [10]), 85.6%. In addition, the Her2 level in assay [2] is 89% (inactive). Also, the differential viability (reversal) in assay [6] (H69AR cells + 2 uM doxorubicin) is 8.05% (inactive). Further, the inhibition in assay [7] is -1.43% (inactive); in assay [8] it was -1.11% (inactive).

For `CCOC(=O)N1CCC(NC(=O)CSCc2nc(-c3cccc(OC)c3)oc2C)CC1`, the viability was 94.5% in assay [1]; 94.5% (inactive) in assay [3]; 97.7% (inactive) in assay [4]; 106% (inactive) in assay [5]; 103% in assay [6] (setting [9]); 106% in assay [6] (setting [10]). Further, the Her2 level in assay [2] is 91% (inactive). In addition, in assay [6] (H69AR cells + 2 uM doxorubicin), the differential viability (reversal) was 2.79% (inactive). Further, the inhibition is -2% (inactive) in assay [7] and 3.06% (inactive) in assay [8].

As for `CC(=O)C1=C(C)NC(SCSc2ccccc2)=C(C#N)C1c1cccnc1` (stereo not given), the viability in assay [1] is 80%; in assay [3], 80% (inactive); in assay [4], 81.7% (inactive); in assay [5], 94.1% (inactive); in assay [6] (setting [9]) it was 87.5%; in assay [6] (setting [10]), 94.1%. Moreover, in assay [2], the Her2 level was 106% (inactive). Besides, the differential viability (reversal) in assay [6] (H69AR cells + 2 uM doxorubicin) was 6.64% (inactive). In addition, the inhibition was 0.91% (inactive) in assay [7] and -1.64% (inactive) in assay [8].

`Cc1nc(CNS(=O)(=O)c2cc(C)c(C)cc2C)cs1`: the viability in assay [1] was 99%; in assay [3] it was 99% (inactive); in assay [4] it was 121% (inactive); in assay [5] it was 94.3% (inactive); in assay [6] (setting [9]), 89.9%; in assay [6] (setting [10]) it was 94.3%. Moreover, the Her2 level in assay [2] is 89% (inactive). Further, in assay [6] (H69AR cells + 2 uM doxorubicin), the differential viability (reversal) was 4.38% (inactive). The values for the inhibition in assay [7] and in assay [8] were -7.57% (inactive) and 1.67% (inactive), respectively.

For the compound `COc1ccc(Cl)cc1Nc1nc(C)cc(=O)[nH]1`, the viability in assay [1] is 95%; in assay [3], 95% (inactive); in assay [4], 80.6% (inactive); in assay [5] it was 95.8% (inactive); in assay [6] (setting [9]) it was 93.7%; in assay [6] (setting [10]) it was 95.8%. In addition, in assay [2], the Her2 level was 86% (inactive). Besides, the differential viability (reversal) in assay [6] (H69AR cells + 2 uM doxorubicin) was 2.12% (inactive). The inhibition in assay [7] was -3.68% (inactive); in assay [8] it was -0.97% (inactive).

Consider `COc1ccccc1OCCSc1nc2ccccc2c(=O)[nH]1`, for which the viability is 81.5% in assay [1]; 81.5% (inactive) in assay [3]; 84.6% (inactive) in assay [4]; 95.2% (inactive) in assay [5]; 80.1% in assay [6] (setting [9]); 95.2% in assay [6] (setting [10]). Further, the Her2 level in assay [2] is 105% (inactive). Besides, the differential viability (reversal) in assay [6] (H69AR cells + 2 uM doxorubicin) was 15.1% (inactive). The inhibition in assay [7] was -3.97% (inactive); in assay [8] it was -4% (inactive).

Consider `O=C(OCC#CCSc1nnc(-c2ccccc2)o1)c1cccs1`, for which the viability was 130% in assay [1]; 130% (inactive) in assay [3]; 98.3% (inactive) in assay [4]; 94.9% (inactive) in assay [5]; 82.8% in assay [6] (setting [9]); 94.9% in assay [6] (setting [10]). The Her2 level in assay [2] was 92% (inactive). The differential viability (reversal) in assay [6] (H69AR cells + 2 uM doxorubicin) was 12.1% (inactive). In addition, the inhibition in assay [7] was -6.13% (inactive); in assay [8] it was -4.92% (inactive).

The values above are taken from PubChem BioAssay.
